Data published in ChEMBL document CHEMBL1136556, “Synthesis and SAR of alpha-acylaminoketone ligands for control of gene expression” (2003).

What was measured:
Assay type in all cases: functional
[1] = molecular target: T1, Ecdysone receptor (Bombyx mori) (UniProt P49881); experiment: Agonist activity against Bombyx mori ecdysone receptor
T1 sequence (whole entry): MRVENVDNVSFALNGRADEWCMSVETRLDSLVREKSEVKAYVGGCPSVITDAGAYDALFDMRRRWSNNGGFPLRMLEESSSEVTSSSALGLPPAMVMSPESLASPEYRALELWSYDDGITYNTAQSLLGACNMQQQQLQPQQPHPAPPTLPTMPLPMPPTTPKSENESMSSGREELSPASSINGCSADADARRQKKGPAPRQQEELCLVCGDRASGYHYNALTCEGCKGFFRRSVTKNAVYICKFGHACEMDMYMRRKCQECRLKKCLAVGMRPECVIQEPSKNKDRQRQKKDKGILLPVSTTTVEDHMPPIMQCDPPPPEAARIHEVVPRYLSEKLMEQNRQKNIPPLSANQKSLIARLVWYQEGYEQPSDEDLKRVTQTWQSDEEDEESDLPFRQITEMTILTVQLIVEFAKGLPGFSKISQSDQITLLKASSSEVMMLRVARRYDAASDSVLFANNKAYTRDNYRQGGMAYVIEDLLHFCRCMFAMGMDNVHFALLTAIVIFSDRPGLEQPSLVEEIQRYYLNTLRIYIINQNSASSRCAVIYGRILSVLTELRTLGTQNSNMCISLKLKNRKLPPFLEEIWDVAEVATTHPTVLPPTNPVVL
In short: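 HEK-293 clone Z3 stably expressing Bombyx mori EcR with a β-galactosidase reporter under an ecdysone response element. Cells seeded at 2.5 × 10⁴ cells mL⁻¹ and held 24 h at 37 °C, 5% CO₂. Ligands from 10 mM DMSO stocks were diluted 100-fold in medium (final DMSO 0.03%). Luminescence read at 48 h; dose-response value is the dose giving 50% of maximal transactivation.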

[2] = tested on: HEK293; experiment: Dose response transactivation assay result expressed as dose affording 50% of max transactivation; details: Homo sapiens, read-out: LC50
In short: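 HEK-293 clone Z3 engineered to express Bombyx mori EcR, with a β-galactosidase gene under an ecdysone response element. Cells seeded at 2.5 × 10⁴ cells mL⁻¹, grown 24 h at 37 °C in 5% CO₂, then dosed across a concentration series from 10 mM DMSO stocks. Final DMSO 0.03%. Bioluminescent β-gal readout at 48 h; value is dose giving 50% of maximum transactivation.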

[3] = Ratio of max level of gene expression of compound to max level of gene expression with compound 1d
In short: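 Dose-response assay in Z3 HEK-293 cells (Bombyx mori EcR, ecdysone response element–β-galactosidase reporter), 48 h ligand exposure, final DMSO 0.03%, bioluminescent read-out. Value is the compound's maximal reporter expression divided by the maximal expression given by the reference dibenzoylhydrazine ecdysone agonist.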

SMILES | Fold induction [1] | EC50 (transactivation) [2] | Rel Max FI [3]
CCC(CC)(NC(=O)c1cccc(OC)c1C)C(=O)c1ccc(C)cc1 | 8 | – | –
CCC(CC)(NC(=O)c1cccc(OC)c1C)C(=O)c1ccc(OC)cc1 | 4 | – | –
COc1cccc(C(=O)NC(C)(C(=O)c2ccccc2C)C(C)C)c1C (stereo unspecified) | 452 | 18 µM | 0.26
CCC(CC)(NC(=O)c1cccc(OC)c1C)C(=O)c1cccc(C)c1 | 525 | 6.6 µM | 0.25
CC(C)(NC(=O)c1ccccc1)C(=O)c1ccccc1 | 1 | – | –
CC(C)(NC(=O)c1ccc2c(c1)OCO2)C(=O)c1ccccc1 | 1 | – | –
O=C(NC1(C(=O)c2ccccc2)CCCC1)c1ccc2c(c1)OCO2 | 1 | – | –
COc1cccc(C(=O)C2(NC(=O)c3cccc(OC)c3C)CCCC2)c1 | – | – | 0.12
CCC(CC)(NC(=O)c1cccc(OC)c1C)C(=O)c1cc(C)cc(C)c1 | 1000 | 4.5 µM | 0.6
COc1cccc(C(=O)NC2(C(=O)c3ccc(F)cc3)CCCC2)c1C | 218 | 15 µM | 0.14
CCC(CC)(NC(=O)c1cccc(OC)c1C)C(=O)c1ccccc1C | 5 | – | –
CCc1ccc(C(=O)NC(C)(C)C(=O)c2ccccc2)cc1 | 2 | – | –
COc1cccc(C(=O)NC(C)(C(=O)c2cc(C)cc(C)c2)C(C)C)c1C (stereo unspecified) | 751 | 2.1 µM | 0.75
CCC(CC)(NC(=O)c1cccc(OC)c1C)C(=O)c1ccccc1 | 11 | – | –
O=C(NC1(C(=O)c2ccccc2)CCCC1)c1ccccc1 | 2 | – | –
COc1cccc(C(=O)NC(C)(C(=O)c2ccccc2)C(C)C)c1C (stereo unspecified) | 71 | 33.3 µM | 0.04
CCC(CC)(NC(=O)c1cccc(OC)c1C)C(=O)c1ccccc1OC | 384 | 6.2 µM | 0.29
Cc1ccccc1C(=O)NC1(C(=O)c2ccccc2)CCCC1 | 2 | – | –
CCC(CC)(NC(=O)c1cccc(OC)c1C)C(=O)c1ccc(F)cc1 | 60 | 13.7 µM | 0.04

SMILES | Fold induction [1] | EC50 (transactivation) [2] | Rel Max FI [3]
COc1cccc(C(=O)NC2(C(=O)c3ccccc3)CCCC2)c1C | 71 | 2.7 µM | 0.14
COc1ccccc1C(=O)C1(NC(=O)c2cccc(OC)c2C)CCCC1 | 1200 | 5.2 µM | 0.7
Cc1ccccc1C(=O)NC(C)(C)C(=O)c1ccccc1 | 1 | – | –
COc1ccccc1C(=O)C(C)(NC(=O)c1cccc(OC)c1C)C(C)C (stereo unspecified) | 599 | 15 µM | 0.2
COc1cccc(C(=O)NC(C)(C)C(=O)c2ccccc2)c1C | 2 | – | –
COc1cccc(C(=O)NC(C)(C(=O)c2ccc(C)cc2)C(C)C)c1C (stereo unspecified) | 31 | 20 µM | 0.05
COc1cccc(C(=O)NC2(C(=O)c3ccc(C)cc3)CCCC2)c1C | 21 | – | –
COc1cccc(C(=O)NC2(C(=O)c3cc(C)cc(C)c3)CCCC2)c1C | 660 | 1.9 µM | 0.85
CCC(CC)(NC(=O)c1cccc(OC)c1C)C(=O)c1cccc(OC)c1 | 256 | 33.3 µM | 0.01
CCC(CC)(NC(=O)c1cccc(OC)c1C)C(=O)c1ccc(F)c(C)c1 | 223 | 10.4 µM | 0.07
COc1cccc(C(=O)C(C)(NC(=O)c2cccc(OC)c2C)C(C)C)c1 (stereo unspecified) | 35 | 25.5 µM | 0.12
COc1cccc(C(=O)NC(C)(C(=O)c2cccc(C)c2)C(C)C)c1C (stereo unspecified) | 370 | 8.6 µM | 0.47
COc1cccc(C(=O)NC2(C(=O)c3ccccc3)CCCC2)c1 | 2 | – | –
COc1cccc(C(=O)NC2(C(=O)c3ccc(F)c(C)c3)CCCC2)c1C | 487 | 3.5 µM | 0.43
COc1ccc(C(=O)C2(NC(=O)c3cccc(OC)c3C)CCCC2)cc1 | 5 | – | –
COc1cccc(C(=O)NC(C)(C(=O)c2ccc(F)c(C)c2)C(C)C)c1C (stereo unspecified) | – | – | 0.24
COc1cccc(C(=O)NC2(C(=O)c3ccccc3C)CCCC2)c1C | 30 | – | –
COc1cccc(C(=O)NC(C)(C)C(=O)c2ccccc2)c1 | 1 | – | –
COc1cccc(C(=O)NC2(C(=O)c3cccc(C)c3)CCCC2)c1C | 291 | 3.4 µM | 0.46
